High-throughput results from PubChem BioAssay.
An excerpt weighted towards active compounds, which were near 0.9% of everything screened.
RGS16-Gao: regulators of human RGS16-Galphao interaction. bead-based flow cytometry RGS16-Galphao binding, fluorescence; actives lie on both sides. binding response (% of control), % at 10 µM. 220,000 compounds, 0.38% hits. AID 1441;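 note: Galphao activated by GDP with aluminum fluoride before binding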
Target sequence (O15492 whole entry, looked up): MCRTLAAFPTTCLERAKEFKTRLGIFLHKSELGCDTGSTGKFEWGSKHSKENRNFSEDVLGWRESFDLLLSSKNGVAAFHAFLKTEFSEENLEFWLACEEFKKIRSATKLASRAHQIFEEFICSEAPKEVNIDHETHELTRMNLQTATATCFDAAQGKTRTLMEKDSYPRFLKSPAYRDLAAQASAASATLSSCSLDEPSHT
Target sequence (P09471 whole entry, looked up): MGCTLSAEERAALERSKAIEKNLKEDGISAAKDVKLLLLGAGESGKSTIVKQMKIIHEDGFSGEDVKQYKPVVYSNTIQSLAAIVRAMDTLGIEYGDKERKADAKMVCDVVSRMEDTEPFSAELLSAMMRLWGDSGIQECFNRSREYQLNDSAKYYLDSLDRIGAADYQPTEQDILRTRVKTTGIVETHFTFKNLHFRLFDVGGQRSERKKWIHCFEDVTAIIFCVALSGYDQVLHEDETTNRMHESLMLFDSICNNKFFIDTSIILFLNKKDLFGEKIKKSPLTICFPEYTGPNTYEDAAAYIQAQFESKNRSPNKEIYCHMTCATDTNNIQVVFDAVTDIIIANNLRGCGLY
RGS4-Gao reg: modulates binding of RGS4 to human Galphao; Multiplexed bead flow cytometry; actives lie on both sides; binding response (% of control), % at 10 µM; 220,000 compounds, 0.33% hits; P09471; in the data active = binding response below about 49% or above about 150%; inactive = in between;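 note: fluorescent Galphao activated with aluminum fluoride binding bead-coupled RGS4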
Target sequence (P09471 whole entry, looked up): as above
ABCB1 inh: inhibitors of human ABCB1 transporter, ABCG2 counter-screen. P08183. CCRF-Adr cells, JC-1 efflux, flow cytometry. inhibition, % at 6.6 µM. 190,000 compounds, 0.067% hits. AID 1326; in the data active = inhibition above about 40%;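 note: higher value means more JC-1 retained so stronger ABCB1 efflux block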
RGS7-Gao: regulators of human RGS7-Galphao interaction; P09471; Multiplexed bead flow cytometry, RGS7-Galphao binding; actives lie on both sides; binding response (% of control), % at 10 µM; 220,000 compounds, 0.35% hits; in the data active = binding response below about 49% or above about 150%; inconclusive = no clear call, values can overlap the other calls; inactive = in between;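 note: fluorescent Galphao held in activated GDP-AlF4 state binding bead-coupled RGS7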
RGS8-Gao reg: modulates binding of RGS8 to human Galphao. 220,000 compounds, 0.34% hits. P09471. response (percent of control binding), % at 10 µM. AID 1423. multiplexed bead flow cytometry; actives lie on both sides; in the data active = response below about 60% or above about 140%; inactive = in between;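 note: Galphao activated as the GDP aluminium fluoride complex binding bead-coupled RGS8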
ABCG2 block: blocks JC-1 efflux by human ABCG2 transporter. Q9UNQ0. IgMXP3 cells, flow cytometry. inhibition, % at 6.6 µM. 190,000 compounds, 0.1% hits;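 active = inhibition above 80%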
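Test system: IgMXP3 (ABCG2) plus far-red-tagged CCRF-Adr (ABCB1) cells. Reagent: JC-1 dye as substrate. Timing: 10 min exposure at 25 °C with rotation, no wash. Measured by: flow cytometric JC-1 green MFI at 530 nm. Read-out: percent efflux inhibition, scaled nicardipine 100% to DMSO 0%. Control set: nicardipine and DMSO wells.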
RGS-Gao: regulators of human RGS4-Galphao interaction | shares compounds with RGS16-Gao | multiplexed bead flow cytometry, RGS–Galpha-o binding | RGS4–Galpha-o binding response, % at 10 µM | 1,600 compounds, 99% hits | AID 1504;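 note: fluorescently labeled Galpha-o bound to GDP with aluminium fluoride binding biotinylated RGS beads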
Avidin counter: counter-screen: compounds disrupting biotin binding to avidin beads. shares compounds with RGS16-Gao. streptavidin beads, fluorescein-biotin binding, flow cytometry. inhibition, % at 10 µM. 1,700 tested, under 10 active. AID 1783;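 active = inhibition above 50%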;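 note: median green fluorescence of gated singlet beads compared with DMSO control wells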
RGS8-Gao single: RGS8-Galphao interaction regulation, single point confirmation. shares compounds with RGS16-Gao. binding response (% of control), % at 10 µM. bead-based flow cytometry RGS8-Galphao binding, fluorescence; actives lie on both sides. 1,700 compounds, 3% hits; in the data active = binding response below about 72% or above about 130%; inactive = in between;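 note: Galphao activated as GDP AlF4 complex before binding bead RGS8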
RGS7-Gao single: confirmation of regulators of human RGS7-Galphao interaction; 1,700 compounds, 7.8% hits; response (percent of control binding), % at 10 µM; shares compounds with RGS16-Gao; bead-based flow cytometry RGS7-Galphao binding; actives lie on both sides; AID 1837; in the data active = response below about 75% or above about 130%; inactive = in between;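 note: fluorescent Galphao activated with GDP and aluminum fluoride binding bead-coupled RGS7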
RGS16-Gao conf: RGS16-Galphao interaction regulation, single point confirmation; 1,700 compounds, 4% hits; bead-based flow cytometry, RGS16-Galphao binding; actives lie on both sides; AID 1838; response (% of control binding), % at 10 µM; shares compounds with RGS16-Gao; in the data active = response below about 74% or above about 130%; inactive = in between;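 note: Galphao activated as the GDP aluminium fluoride complex binding bead-coupled RGS16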
RGS4-Gao confirm: confirmation of regulators of human RGS4-Galphao interaction | shares compounds with RGS16-Gao | RGS4-Galphao binding, multiplexed bead flow cytometry; actives lie on both sides | binding response (% of control), % at 10 µM | 1,700 compounds, 4% hits; in the data active = binding response below about 74% or above about 130%; inactive = in between
RGS19-Gao conf: confirmation of regulators of human RGS19-Galphao interaction; AID 1841; shares compounds with RGS16-Gao; 1,700 compounds, 5% hits; response (percent of control binding), % at 10 µM; bead-based flow cytometry RGS19-Galphao binding; actives lie on both sides; in the data active = response below about 50% or above about 160%; inactive = in between
Each line names hits and unclear results; the compound was inactive in the other large screens (follow-up assays come after a bar, where shown); ! = a repeat was not active; [ ] = another dose, or the depositor's remark. Unless noted, the rule behind the calls is not given here.

Cc1nccn1S(=O)(=O)c1ccc(Br)cc1Br	RGS7-Gao 168[activator] | RGS-Gao 145
O=C(CCC1CCCN(C(=O)C2CCCC2)C1)NCc1ccc(F)c(F)c1 (configuration not stated)	none
O=C(COc1ccc2ccccc2c1)NCCNC(=O)COc1ccc2ccccc2c1	none
O=C1C(C=NCc2ccco2)=C(O)c2ccccc21	RGS16-Gao -57 | RGS-Gao 90 | Avidin counter inactive | RGS8-Gao single inactive | RGS7-Gao single inactive | RGS16-Gao conf inactive | RGS4-Gao confirm inactive | RGS19-Gao conf inactive
CCN1CCN(C(=S)c2ccc(OCC(=O)NCc3ccccc3)cc2)CC1	RGS7-Gao 154[activator] | RGS-Gao 101 | Avidin counter inactive | RGS8-Gao single inactive | RGS7-Gao single inactive | RGS16-Gao conf inactive | RGS4-Gao confirm inactive | RGS19-Gao conf inactive
CCN1CCN(C(=O)C2CCN(S(=O)(=O)c3cccc4cccnc34)CC2)CC1	RGS16-Gao 192[activator] | RGS-Gao 104 | Avidin counter inactive | RGS8-Gao single inactive | RGS7-Gao single inactive | RGS16-Gao conf inactive | RGS4-Gao confirm inactive | RGS19-Gao conf inactive
O=C(O)c1ccccc1Sc1ccccc1S(=O)(=O)NC1CCCCC1	RGS16-Gao -4.7, RGS4-Gao reg -11, RGS7-Gao inconclusive, RGS8-Gao reg 7.1 (no result: ABCB1 inh, ABCG2 block) | Avidin counter inactive | RGS8-Gao single inactive | RGS7-Gao single inactive | RGS16-Gao conf inactive | RGS4-Gao confirm inactive | RGS19-Gao conf inactive
Cc1noc(C)c1COC(=O)c1cccc(N(C)C)c1	none
COc1cc(OC)cc(-c2nc(-c3ccccc3OC)no2)c1	RGS16-Gao 3.8, RGS4-Gao reg 0.9, RGS7-Gao 10.1, RGS8-Gao reg 13.6 | Avidin counter inactive | RGS8-Gao single inactive | RGS7-Gao single inactive | RGS16-Gao conf inactive | RGS4-Gao confirm inactive | RGS19-Gao conf inactive
Cc1ccc(S(=O)(=O)NC(C)(C)CSc2ccccn2)cc1	RGS16-Gao 13.3 | RGS-Gao 87.2 | Avidin counter inactive | RGS8-Gao single inactive | RGS7-Gao single inactive | RGS16-Gao conf inactive | RGS4-Gao confirm inactive | RGS19-Gao conf inactive
Cc1ccc(Cl)cc1N(CC(=O)NC1CCCCC1)S(C)(=O)=O	RGS4-Gao reg 180[activator], RGS7-Gao 197[activator], RGS8-Gao reg 247[activator] | Avidin counter inactive | RGS8-Gao single inactive | RGS7-Gao single inactive | RGS16-Gao conf inactive | RGS4-Gao confirm inactive | RGS19-Gao conf inactive
CCOC(=O)Cc1ncccc1C(=O)Nc1ccc(Oc2ccccc2)cc1	none
CC1=C(C(=O)OC(C)C)C(c2cccc(F)c2)N2C(=O)C(C)SC2=N1 (configuration not stated)	none (no result: RGS16-Gao, RGS4-Gao reg, RGS7-Gao, RGS8-Gao reg) | Avidin counter inactive | RGS8-Gao single inactive | RGS7-Gao single inactive | RGS16-Gao conf inactive | RGS4-Gao confirm inactive | RGS19-Gao conf inactive
COc1ccc(N2C(=O)C(CN3CCN(C)CC3)C2c2ccccc2)cc1 (configuration not stated)	none
Cc1ccc(NS(=O)(=O)c2cccc(C(=O)OCC(=O)NCc3ccco3)c2)cc1	RGS4-Gao reg 163[activator], RGS8-Gao reg 178[activator] | Avidin counter inactive | RGS8-Gao single inactive | RGS7-Gao single inactive | RGS16-Gao conf inactive | RGS4-Gao confirm inactive | RGS19-Gao conf inactive
COc1cc(OC)c(N(C)S(=O)(=O)c2cccc(C(=O)OCC(=O)c3c[nH]c4ccccc34)c2)cc1Cl	RGS16-Gao 24 | RGS-Gao 89 | Avidin counter inactive | RGS8-Gao single inactive | RGS7-Gao single inactive | RGS16-Gao conf inactive | RGS4-Gao confirm inactive | RGS19-Gao conf inactive
CCCC(=O)NCc1ccncc1	none
CC(=Nc1ccccc1)Nc1ccccc1	RGS8-Gao reg 159.0[activator] (no result: RGS16-Gao) | RGS-Gao 144.3 | Avidin counter inactive | RGS8-Gao single inactive | RGS7-Gao single inactive | RGS16-Gao conf inactive | RGS4-Gao confirm inactive | RGS19-Gao conf inactive
O=C(CNC(=O)C1COc2ccccc2O1)N/N=C/c1ccc(O)cc1O (configuration not stated)	RGS16-Gao -1.7, RGS8-Gao reg 56 | RGS-Gao 62 | Avidin counter inactive | RGS8-Gao single inactive | RGS7-Gao single inactive | RGS16-Gao conf inactive | RGS4-Gao confirm inactive | RGS19-Gao conf inactive
COCCn1c(SCC(=O)Nc2nnc(C)s2)nnc1-c1ccncc1	none (no result: RGS16-Gao, RGS4-Gao reg, RGS7-Gao, RGS8-Gao reg) | Avidin counter inactive | RGS8-Gao single inactive | RGS7-Gao single inactive | RGS16-Gao conf inactive | RGS4-Gao confirm inactive | RGS19-Gao conf inactive
NC1=NC(c2ccccc2)N=C(Nc2ccccc2)N1 (configuration not stated)	RGS16-Gao -30, RGS4-Gao reg -58, RGS7-Gao inconclusive, RGS8-Gao reg 0.9 (no result: ABCB1 inh, ABCG2 block) | Avidin counter inactive | RGS8-Gao single inactive | RGS7-Gao single inactive | RGS16-Gao conf inactive | RGS4-Gao confirm inactive | RGS19-Gao conf inactive
CC(C)c1ccc2oc3nc(N)c(C(=O)O)cc3c(=O)c2c1	none (no result: ABCB1 inh)
Cc1cc(S(=O)(=O)Nc2cc(C)c(O)c(C)c2)c(C)s1	none (no result: RGS16-Gao, RGS4-Gao reg, RGS7-Gao, RGS8-Gao reg) | Avidin counter inactive | RGS8-Gao single inactive | RGS7-Gao single inactive | RGS16-Gao conf inactive | RGS4-Gao confirm inactive | RGS19-Gao conf inactive
O=S(=O)(NCCOc1ccccc1)c1ccc2ccccc2c1	RGS16-Gao -1.5 | RGS-Gao 90
COc1ccc(C(C2C(=O)CC(C)(C)CC2=O)C2C(=O)CC(C)(C)CC2=O)cc1	RGS7-Gao inconclusive (no result: ABCB1 inh, ABCG2 block)
O=C1c2cccnc2C(Nc2ccccc2Br)N1Cc1ccco1 (configuration not stated)	none
